# HIV Env fusion: blocks HIV Env-driven cell-cell fusion; hit rate 1.1% among 360,000; inhibition, % at 12.3 µM; HeLa-JRFL Env/CEM21 cell fusion, luciferase;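 active = mean replicate inhibition score of at least 50 and every replicate individually at or above 50; inconclusive = only one of the two criteria met; inactive = mean below 50 and not all replicates reaching 50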
# N-glyco inh: blocks N-linked glycosylation in D54 reporter cells | D54 ERlucT glycosylation luciferase reporter, 24 h; percent of 100 nM tunicamycin response | reporter increase, % at 12.5 µM | hit rate 0.23% among 360,000;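 active = mean luciferase reporter signal, scaled so untreated is 0 and the glycosylation-blocking control 100, at or above a set limit in every replicate; inconclusive = mean reaches the limit but not every replicate does; inactive = mean below the limit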;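 also: luciferase carries N-glycosylation sites so blocking glycosylation raises the light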
# MLL AF4-AF9 inh: MLL-AF4/AF9 protein interaction inhibition; inhibition, % at 10 µM; AID 651704; AlphaScreen, biotin-AF4 peptide binding to FLAG-AF9; hit rate 0.47% among 350,000;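 active = every replicate reaching a set inhibition limit, whatever the replicate mean, cut at about 25% in these data; inconclusive = mean inhibition reaches that limit but some replicates miss it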
# Target sequence (P42568 whole entry, looked up): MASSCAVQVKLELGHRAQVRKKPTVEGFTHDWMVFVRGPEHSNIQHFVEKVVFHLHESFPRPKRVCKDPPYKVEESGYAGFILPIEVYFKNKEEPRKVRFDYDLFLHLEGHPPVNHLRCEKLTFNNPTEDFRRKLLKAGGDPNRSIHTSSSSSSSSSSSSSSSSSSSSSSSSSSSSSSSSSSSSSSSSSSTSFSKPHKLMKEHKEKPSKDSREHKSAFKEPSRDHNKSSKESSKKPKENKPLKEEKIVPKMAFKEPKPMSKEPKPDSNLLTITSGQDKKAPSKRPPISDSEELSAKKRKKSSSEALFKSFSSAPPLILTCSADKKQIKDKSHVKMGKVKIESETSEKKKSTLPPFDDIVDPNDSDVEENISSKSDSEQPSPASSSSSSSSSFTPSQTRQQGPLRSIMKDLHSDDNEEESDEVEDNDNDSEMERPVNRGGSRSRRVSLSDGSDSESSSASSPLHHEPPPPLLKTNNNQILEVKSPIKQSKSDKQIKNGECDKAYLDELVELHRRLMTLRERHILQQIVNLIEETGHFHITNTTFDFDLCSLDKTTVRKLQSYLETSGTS
# EWS-Fli block: EWS/Fli transcriptional activity inhibition; A673 NR0B1-luciferase reporter, viability-normalised; inhibition, % at 12.6 µM; hit rate 0.67% among 350,000; AID 651661;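 active = mean inhibition of at least 50% after viability correction, with every replicate also passing that limit; inconclusive = mean reaches 50% but only one of two replicates passes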;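 also: firefly luciferase signal divided by Alamar Blue viability fluorescence both relative to DMSO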
# PAX8 reporter: inhibitors of PAX8 transcriptional activity in RMG-I cells. RMG-I TPO-luciferase reporter, SteadyGlo, 24 h. inhibition, % at 12.6 µM. hit rate 1.2% among 360,000. AID 652154;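 active = mean replicate inhibition at least 60% with every replicate also reaching 60%; inconclusive = only one of the two criteria is met; inactive = mean below 60% and not all replicates reaching 60%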;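 also: luciferase light reporting Pax8 driven TPO promoter activity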
# FN deposition inh: fibronectin deposition inhibition. AH1F fibroblasts, Alexa488-fibronectin deposition fluorescence, overnight. inhibition, % at 12.6 µM. hit rate 0.086% among 350,000. AID 743247;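 active = mean inhibition across replicates of 30% or more, regardless of how many single replicates reach that level; inconclusive = mean under 30% yet at least half of replicates reach 30%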
#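 test system = AH1F fibroblasts assembling fluorescent fibronectin matrix | quantity = 10000 AH1F cells per well | buffer or medium = DMEM plus 2% serum, read in PBS | doses = single dose, pinned | incubation = 1 h cell attachment, overnight exposure to compound and label | detection = fluorescence at 485 nm excitation, 525 nm emission | read-out basis = inhibition from reduced deposited-fibronectin fluorescence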
# Numbers stand for hits; - = inactive; ? = inconclusive; . = not tested or not shown; ! = not active in a repeat; [ ] = dose if it differs, or a comment. Most compounds without a hit are left out; they make up all but 2.5% or so of the library.
SMILES,HIV Env fusion,N-glyco inh,MLL AF4-AF9 inh,EWS-Fli block,PAX8 reporter,FN deposition inh
CC[n+]1c(/C=C2\Sc3ccccc3N2C)ccc2cccc(C)c21,77,-,-,-,61,-
CCCCn1c(=O)[nH]c(=O)c2c1nc(CN1C(=O)c3ccccc3S1(=O)=O)n2CCC,.,-,.,.,.,.
CCC1N=C(SC)NC(C)=C1C(=O)c1ccccc1 (stereo not drawn),-,-,-,-,-,-
CCCc1ccc(-c2cc(NC(=O)Cc3c[nH]c4ccccc34)ccc2Nc2cccnc2)cc1,-,.,.,-,-,-
CCOC(=O)c1csc(NC(=O)c2ccccc2)n1,-,-,-,-,-,-
Cc1ccc(C(=O)C[n+]2cc(-c3ccc(C)cc3)n3c2CCCCC3)cc1,68,-,.,.,.,-
Cc1noc(C)c1NC(=O)N(C)C[C@@H]1Oc2ccc(NC(=O)CCCCCC(=O)Nc3ccccc3N)cc2C(=O)N([C@@H](C)CO)C[C@H]1C,.,.,-,-,-,.
Cc1ccc(S(=O)(=O)Nc2ccc3c(c2)C(=O)N([C@@H](C)CO)C[C@H](C)[C@H](CN(C)C(=O)Nc2cccc4ccccc24)OCCCC[C@@H](C)O3)cc1,-,.,-,-,-,-
COc1ccccc1-c1cc2nc(C)c(CCC(=O)NCc3ccc(F)cc3)c(C)n2n1,-,-,-,-,-,-
COC(=O)C1=C(C)N(Cc2cccc(C(F)(F)F)c2)C(=NCc2cc(OC)c(OC)c(OC)c2)NC1c1cccc(C(F)(F)F)c1 (stereo not drawn),-,.,.,-,85.3,-
Cc1noc(C)c1NC(=O)Nc1ccc2c(c1)C(=O)N([C@H](C)CO)C[C@H](C)[C@H](CN(C)C(=O)c1ccccc1)OCCCC[C@H](C)O2,-,.,-,-,-,.
CCN(CC)S(=O)(=O)c1cccc(S(=O)(=O)c2cccc(S(=O)(=O)N(CC)CC)c2)c1,79,-,.,.,.,-
O=C(Nc1ccc(N2CCN(Cc3ccccc3F)CC2)cc1)c1ccc([N+](=O)[O-])o1,-,-,-,52,.,-
C[C@@H]1CCCCO[C@H](CN(C)Cc2ccc(C(F)(F)F)cc2)[C@H](C)CN([C@@H](C)CO)C(=O)c2cc(NC(=O)Nc3ccccc3)ccc2O1,-,.,.,-,75,-
O=[N+]([O-])c1ccc(S(=O)(=O)c2ccccc2)nc1,-,-,-,58,109,-
CCCCCCN(C(=O)CCCCCN1C(=O)NC(c2ccc(-c3ccccc3)cc2)C(C(=O)OCc2ccccc2)=C1C)C(C(=O)NCCCC)c1ccc(-c2ccccc2)cc1 (stereo not drawn),-,.,-,-,-,-
COc1ccccc1OCC(=O)Nc1cccc(S(=O)(=O)NC2=NCCCCC2)c1,-,-,-,-,-,-
COc1ccc(C#Cc2ccc([C@@H]3[C@H](CO)N4CCCCN(C(=O)Nc5ccc(F)cc5)C[C@@H]34)cc2)cc1,.,.,-,.,107,.
CC[C@H](C)[C@H](NC(N)=O)C(=O)NNC(=O)c1ccc(COc2cccc3cccnc23)cc1,-,-,35,-,-,-
CO[C@@H]1CN(C)C(=O)c2ccc(NC(=O)C3CCC3)cc2OC[C@@H](C)N(Cc2cccnc2)C[C@H]1C,.,.,-,-,-,-
O=C(CC1CC1)N1[C@H](CO)[C@@H](c2ccccc2)C12CN(S(=O)(=O)c1ccccc1)C2,.,.,-,-,-,.
C=CCNC(=O)[C@@H]1[C@H]2C(=O)O[C@H](c3ccccc3)[C@H](c3ccccc3)N2[C@H](c2ccccc2OCCO)[C@@]12C(=O)N(C(=O)OCCOC)c1ccccc12,-,.,-,-,86.8,.
COc1ccc(-c2ccc3c(c2)[C@H]2[C@H](CCN2C(=O)C2CCCCC2)[C@H](CO)N3C)cc1,.,.,-,-,-,-
C[C@H](CO)N1C[C@H](C)[C@@H](CN(C)C(=O)Nc2cccc3ccccc23)Oc2ccc(NC(=O)C3CCCCC3)cc2C1=O,-,.,-,-,-,.
Nc1nc(-c2cc3c(cc2Cl)OCCO3)cs1,-,-,-,-,-,31.8
SMILES,HIV Env fusion,N-glyco inh,MLL AF4-AF9 inh,EWS-Fli block,PAX8 reporter,FN deposition inh
CCCCCNC(=O)C(c1ccncc1)n1c(=O)c(-c2cc3ccccc3[nH]2)nc2ccccc21 (stereo not drawn),75,.,-,-,-,-
COC(=O)C1=C(C)N(Cc2ccccc2C(F)(F)F)C(=NCc2ccc(C(F)(F)F)cc2)NC1c1ccc(C(F)(F)F)cc1 (stereo not drawn),-,.,.,-,-,-
Clc1ccc(-c2nc(-c3ccccn3)no2)cc1Cl,.,-,.,.,.,.
COCC(=O)N1[C@H](CO)[C@@H]2c3ccccc3N(C(=O)c3ccccc3)C[C@@H]21,.,.,-,-,-,.
COc1ccc2c3c([nH]c2c1)[C@@H](CO)N(C(=O)c1ccccc1)CC31CCN(C(=O)CC2CC2)CC1,.,.,-,-,.,.
COc1ccc(C2=Nn3c(nnc3-c3ccccc3F)SC2)cc1OC1CCOC1 (stereo not drawn),-,-,-,60.2,-,-
COc1ccc(CCn2c(C)cc(C(=O)CSc3nc(N)cc(=O)[nH]3)c2C)cc1,69.8,-,.,.,.,-
COc1ccc(-c2nn(C)c(=O)c3ccccc23)cc1NC(=O)Cn1nc(C)c2ccccc2c1=O,76,-,.,.,.,-
C[C@@H]1CN([C@H](C)CO)C(=O)c2cc(NS(=O)(=O)c3ccc(Cl)cc3)ccc2O[C@@H](C)CCCCO[C@@H]1CN(C)Cc1ccc2c(c1)OCO2,68.5![16.7 µM],.,-,-,-,-
N#CC1=C(N)N2C(=C(C#N)C1c1ccc(Br)cc1)Nc1ccccc12 (stereo not drawn),56,.,-,-,98,-
Cc1ccc(S(=O)(=O)N(C)C[C@@H]2Oc3cc(Br)ccc3S(=O)(=O)N([C@H](C)CO)C[C@H]2C)cc1,-,.,-,-,-,.
Cc1ccc(S(=O)(=O)Nc2ccc3c(c2)CC(=O)N([C@H](C)CO)C[C@@H](C)[C@@H](CN(C)C(=O)Nc2ccccc2)O3)cc1,-,.,-,-,-,.
CCC(=O)N1C[C@H](C)[C@H](OC)CN(C)C(=O)c2cc(NC(=O)NC(C)C)ccc2OC[C@H]1C,.,.,-,-,.,-
Cn1c(Cn2cnc([N+](=O)[O-])n2)nnc1SCC(=O)Nc1ccccc1,.,-,-,-,81.4,-
COc1cccc(S(=O)(=O)N2CCC3(CC2)CN(C(=O)Nc2cccc(F)c2)[C@@H](CO)c2[nH]c4cc(OC)ccc4c23)c1,72.4[16.7 µM],.,-,-,.,.
